Measured values from BindingDB's records for doi:10.1021/jm950541c (Georgia Institute of Technology, 1996).

Target: T1, Calpain-2 catalytic subunit (Homo sapiens, UniProt P17655)
T1 sequence (P17655 whole entry): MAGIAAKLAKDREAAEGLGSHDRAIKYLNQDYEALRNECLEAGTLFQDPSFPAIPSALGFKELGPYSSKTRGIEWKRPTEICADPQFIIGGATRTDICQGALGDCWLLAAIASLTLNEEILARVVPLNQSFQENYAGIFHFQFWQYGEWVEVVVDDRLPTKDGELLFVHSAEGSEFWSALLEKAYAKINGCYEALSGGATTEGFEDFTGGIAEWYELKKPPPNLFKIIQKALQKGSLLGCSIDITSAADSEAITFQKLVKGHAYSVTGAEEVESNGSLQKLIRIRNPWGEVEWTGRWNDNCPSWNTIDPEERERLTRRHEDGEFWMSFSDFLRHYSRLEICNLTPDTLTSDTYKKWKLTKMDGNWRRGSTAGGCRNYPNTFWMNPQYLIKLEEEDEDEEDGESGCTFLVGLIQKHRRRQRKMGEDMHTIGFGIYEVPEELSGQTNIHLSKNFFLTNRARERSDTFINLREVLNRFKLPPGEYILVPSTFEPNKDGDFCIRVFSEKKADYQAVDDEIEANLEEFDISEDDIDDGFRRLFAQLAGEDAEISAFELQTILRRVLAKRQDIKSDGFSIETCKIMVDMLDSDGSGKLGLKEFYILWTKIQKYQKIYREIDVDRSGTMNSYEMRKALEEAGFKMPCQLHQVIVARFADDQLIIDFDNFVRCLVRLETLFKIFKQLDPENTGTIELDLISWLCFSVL
Assay: Compound was evaluated for the inhibition of Cysteine protease Calpain 2
How it was run: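 Calpain assay in 25 mM Tris, pH 8.0, with 10 mM CaCl₂ and 5% DMSO. Suc-Leu-AMC hydrolysis was read as initial velocity (t = 30-60 s) after a 30 s delay, at room temperature. Five or more inhibitor concentrations (not above 2 × K_obs) were used at two fixed substrate levels. Ki came from Dixon plots (1/v vs I) averaged over triplicates.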

Structure (SMILES) | Ki
CCC(NC(=O)C(CC(C)C)NC(=O)OCc1ccccc1)C(=O)C(=O)NCc1ccco1 (stereo not given) [{1-[1-(Furan-2-ylmethyl)-aminooxalyl]-propylcarbamoyl}-3-methyl-butyl)-carbamic acid benzyl ester] | 33 nM
CC(C)CC(NC(=O)OCc1ccccc1)C(=O)NC(Cc1ccccc1)C(=O)C(=O)NCC(O)c1c(F)c(F)c(F)c(F)c1F (stereo not given) [{1-[1-Benzyl-2-(2-hydroxy-2-pentafluorophenyl-ethylcarbamoyl)-2-oxo-ethylcarbamoyl]-3-methyl-butyl}-carbamic acid benzyl ester] | 350 nM
CCC(NC(=O)C(CC(C)C)NC(=O)OCc1ccccc1)C(=O)C(=O)NCc1nc2c(c(=O)n(C)c(=O)n2C)n1C (stereo not given) [{3-Methyl-1-[1-(1,3,7-trimethyl-2,6-dioxo-2,3,6,7-tetrahydro-1H-purin-8-ylmethyl)-aminooxalyl]-propylcarbamoyl}-butyl)-carbamic acid benzyl ester] | 4600 nM
CCC(NC(=O)C(CC(C)C)NC(=O)OCc1ccccc1)C(=O)C(=O)NCCCn1ccnc1 (stereo not given) [{1-[1-(3-Imidazol-1-yl-propylaminooxalyl)-propylcarbamoyl]-3-methyl-butyl}-carbamic acid benzyl ester] | 68 nM
CC(C)CC(NC(=O)OCc1ccccc1)C(=O)NC(Cc1ccccc1)C(=O)C(=O)NCC(O)c1cccc(Oc2cccc(C(F)(F)F)c2)c1 (stereo not given) [[1-(1-Benzyl-2-{2-hydroxy-2-[3-(3-trifluoromethyl-phenoxy)-phenyl]-ethylcarbamoyl}-2-oxo-ethylcarbamoyl)-3-methyl-butyl]-carbamic acid benzyl ester] | 450 nM
CC(C)CC(NC(=O)C(c1ccccc1)c1ccccc1)C(=O)NC(Cc1ccccc1)C(=O)C(=O)NCC(O)c1ccccc1 (stereo not given) [2-Diphenylacetylamino-4-methyl-pentanoic acid [1-benzyl-2-(2-hydroxy-2-phenyl-ethylcarbamoyl)-2-oxo-ethyl]-amide] | 730 nM
CCCC(NC(=O)C(CC(C)C)NC(=O)OCc1ccccc1)C(=O)C(=O)NCCCN1CCOCC1 (stereo not given) [{3-Methyl-1-[1-(3-morpholin-4-yl-propylaminooxalyl)-butylcarbamoyl]-butyl}-carbamic acid benzyl ester] | 100 nM
CCC(NC(=O)C(CC(C)C)NC(=O)OCc1ccccc1)C(=O)C(=O)NCCc1ccc(OC)cc1 (stereo not given) [(1-{1-[2-(4-Methoxy-phenyl)-ethylaminooxalyl]-propylcarbamoyl}-3-methyl-butyl)-carbamic acid benzyl ester] | 46 nM
CC(C)CC(NC(=O)OCc1ccccc1)C(=O)NC(Cc1ccccc1)C(=O)C(=O)NCCCN1CCOCC1 (stereo not given) [{1-[1-Benzyl-2-(3-morpholin-4-yl-propylcarbamoyl)-2-oxo-ethylcarbamoyl]-3-methyl-butyl}-carbamic acid benzyl ester] | 330 nM
CCC(NC(=O)C(CC(C)C)NC(=O)OCc1ccccc1)C(=O)C(=O)NCC1(C)CC(O)CC(C)(C)C1 (stereo not given) [{1-[1-(5-Hydroxy-1,3,3-trimethyl-cyclohexylmethyl)-aminooxalyl]-propylcarbamoyl}-3-methyl-butyl)-carbamic acid benzyl ester] | 69 nM
CCC(NC(=O)C(CC(C)C)NC(=O)OCc1ccccc1)C(=O)C(=O)NCCNC(=O)CCCC[C@@H]1SC[C@@H]2NC(=O)N[C@@H]21 (stereo partly drawn) [[3-Methyl-1-(1-{2-[5-((3aR,6S,6aS)-2-oxo-hexahydro-thieno[3,4-d]imidazol-6-yl)-pentanoylamino]-ethylaminooxalyl}-propylcarbamoyl)-butyl]-carbamic acid benzyl ester] | 280 nM
CCC(NC(=O)C(CC(C)C)NC(=O)OCc1ccccc1)C(=O)C(=O)NCc1ccccn1 (stereo not given) [{3-Methyl-1-[1-(pyridin-2-ylmethyl)-aminooxalyl]-propylcarbamoyl}-butyl)-carbamic acid benzyl ester] | 17 nM
CCC(NC(=O)C(CC(C)C)NC(=O)OCc1ccccc1)C(=O)C(=O)NCC(O)c1ccc2ccccc2c1 (stereo not given) [{1-[1-(2-Hydroxy-2-naphthalen-2-yl-ethylaminooxalyl)-propylcarbamoyl]-3-methyl-butyl}-carbamic acid benzyl ester] | 110 nM
CC(C)CC(NC(=O)OCc1ccccc1)C(=O)NC(Cc1ccccc1)C(=O)C(=O)NCC(O)c1ccccc1 (stereo not given) [{1-[1-Benzyl-2-(2-hydroxy-2-phenyl-ethylcarbamoyl)-2-oxo-ethylcarbamoyl]-3-methyl-butyl}-carbamic acid benzyl ester] | 50 nM
CCC(NC(=O)C(CC(C)C)NC(=O)OCc1ccccc1)C(=O)C(=O)NCCc1cccc(OC)c1 (stereo not given) [(1-{1-[2-(3-Methoxy-phenyl)-ethylaminooxalyl]-propylcarbamoyl}-3-methyl-butyl)-carbamic acid benzyl ester] | 86 nM
CCC(NC(=O)C(CC(C)C)NC(=O)OCc1ccccc1)C(=O)C(=O)NCCc1c[nH]c2ccccc12 (stereo not given) [(1-{1-[2-(1H-Indol-3-yl)-ethylaminooxalyl]-propylcarbamoyl}-3-methyl-butyl)-carbamic acid benzyl ester] | 50 nM
CCC(NC(=O)C(CC(C)C)NC(=O)OCc1ccccc1)C(=O)C(=O)NCC(O)c1ccccc1 (stereo not given) [{1-[1-(2-Hydroxy-2-phenyl-ethylaminooxalyl)-propylcarbamoyl]-3-methyl-butyl}-carbamic acid benzyl ester] | 15 nM
CCC(NC(=O)C(CC(C)C)NC(=O)OCc1ccccc1)C(=O)C(=O)NCCCCCO (stereo not given) [{1-[1-(5-Hydroxy-pentylaminooxalyl)-propylcarbamoyl]-3-methyl-butyl}-carbamic acid benzyl ester] | 51 nM
CCC(NC(=O)C(CC(C)C)NC(=O)OCc1ccccc1)C(=O)C(=O)NC (stereo not given) [[3-Methyl-1-(1-methylaminooxalyl-propylcarbamoyl)-butyl]-carbamic acid benzyl ester] | 83 nM
CC(C)CC(NC(=O)OCc1ccccc1)C(=O)NC(Cc1ccccc1)C(=O)C(=O)NCC(O)c1ccc(OCc2ccccc2)c(OCc2ccccc2)c1 (stereo not given) [(1-{1-Benzyl-2-[2-(3,4-bis-benzyloxy-phenyl)-2-hydroxy-ethylcarbamoyl]-2-oxo-ethylcarbamoyl}-3-methyl-butyl)-carbamic acid benzyl ester] | 670 nM
CCC(NC(=O)C(CC(C)C)NC(=O)OCc1ccccc1)C(=O)C(=O)NCc1nccc2ccccc12 (stereo not given) [{1-[1-(Isoquinolin-1-ylmethyl)-aminooxalyl]-propylcarbamoyl}-3-methyl-butyl)-carbamic acid benzyl ester] | 150 nM

Continued by falling Ki, values first:

Ki | Structure (SMILES)
11000 nM | CCCC(NC(=O)C(CC(C)C)NC(=O)OCc1ccccc1)C(=O)C(=O)NCC(O)c1ccccc1 (stereo not given) [{1-[1-(2-Hydroxy-2-phenyl-ethylaminooxalyl)-butylcarbamoyl]-3-methyl-butyl}-carbamic acid benzyl ester]
580 nM | CCNC(=O)C(=O)C(CC)NC(=O)C(CC(C)C)NC(=O)c1ccco1 (stereo not given) [Furan-2-carboxylic acid [1-(1-ethylaminooxalyl-propylcarbamoyl)-3-methyl-butyl]-amide]
410 nM | CCC(NC(=O)C(CC(C)C)NC(=O)OCc1ccccc1)C(=O)C(=O)NCC(O)c1ccc(N(C)C)cc1 (stereo not given) [(1-{1-[2-(4-Dimethylamino-phenyl)-2-hydroxy-ethylaminooxalyl]-propylcarbamoyl}-3-methyl-butyl)-carbamic acid benzyl ester]
290 nM | CCC(NC(=O)C(CC(C)C)NC(=O)OCc1ccccc1)C(=O)C(=O)NCC(O)c1ccc(Oc2ccccc2)cc1 (stereo not given) [(1-{1-[2-Hydroxy-2-(4-phenoxy-phenyl)-ethylaminooxalyl]-propylcarbamoyl}-3-methyl-butyl)-carbamic acid benzyl ester]
160 nM | CCOC(CNC(=O)C(=O)C(CC)NC(=O)C(CC(C)C)NC(=O)OCc1ccccc1)OCC (stereo not given) [{1-[1-(2,2-Diethoxy-ethylaminooxalyl)-propylcarbamoyl]-3-methyl-butyl}-carbamic acid benzyl ester]
150 nM | CNC(=O)C(=O)C(Cc1ccccc1)NC(=O)C(CC(C)C)NC(=O)OCc1ccccc1 (stereo not given) [[1-(1-Benzyl-2-methylcarbamoyl-2-oxo-ethylcarbamoyl)-3-methyl-butyl]-carbamic acid benzyl ester]
130 nM | CCNC(=O)C(=O)C(CC)NC(=O)C(CC(C)C)NC(=O)CCc1ccccc1 (stereo not given) [3-[4-Methyl-2-(3-phenyl-propionylamino)-pentanoylamino]-2-oxo-pentanoic acid ethylamide]
120 nM | CCC(NC(=O)C(CC(C)C)NC(=O)OCc1ccccc1)C(=O)C(=O)NCC(O)c1cccc(Oc2ccc(Cl)c(Cl)c2)c1 (stereo not given) [[1-(1-{2-[3-(3,4-Dichloro-phenoxy)-phenyl]-2-hydroxy-ethylaminooxalyl}-propylcarbamoyl)-3-methyl-butyl]-carbamic acid benzyl ester]
110 nM | CCNC(=O)C(=O)C(CC)NC(=O)C(CC(C)C)NC(=O)c1nccc2ccccc12 (stereo not given) [Isoquinoline-1-carboxylic acid [1-(1-ethylaminooxalyl-propylcarbamoyl)-3-methyl-butyl]-amide]
